Data from PubChem BioAssay AID809 (SRMLSC, 2007).
The source made the active and inactive calls.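 Rule for the calls: active = EC50 for reversing nicotinamide-shortened yeast lifespan at or below a set limit; inactive = EC50 above that limit.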

System: S. cerevisiae DeaD BB579, nicotinamide rescue growth, OD615 48 h
Assay: BB579 yeast growth restoration under nicotinamide – S. cerevisiae, yeast lifespan extension project, dose response (AID 809)
Procedure, shortened: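 Assay system: Saccharomyces cerevisiae DeaD strain BB579, log-phase cells; Medium: CSMM-D glucose restrictive medium; Dosing: compounds from 0.078 to 10 µM final, 0.5% DMSO; Times: 4 h pre-incubation, 48 h exposure at 30 °C; Technique: optical density at 615 nm (absorbance); Evaluation: culture saturation density reflecting mother-cell replicative lifespan.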

Row | Compound | EC50
1 | C/C=C/Cn1c(N2CCCCCC2)nc2c1c(=O)[nH]c(=O)n2C | > 10 µM (inactive)
2 | C[C@]12CC[C@@H](O)C[C@@H]1CC[C@@H]1[C@@H]2CC[C@]2(C)[C@@H](O)CC[C@@H]12 | > 10 µM (inactive)
3 | CC(C)(C)C(=O)Cn1c(=N)n(Cc2ccccc2)c2ccccc21 | 9.33 µM
4 | COc1ccc(CNC(=O)C2CCN(c3nc(OC)nc(OC)n3)CC2)cc1 | > 10 µM (inactive)
5 | N#Cc1cc(C(=O)c2cc(F)ccc2O)cn(-c2nccs2)c1=O | > 10 µM (inactive)
6 | C=C1C(=O)C=C2CN(C(=O)c3ccccc3)[C@@](Cc3ccc(F)cc3)(C(=O)OC)[C@@H]12 | > 10 µM (inactive)
7 | CCC(C)OC(=O)C1C(c2ccccc2)C(C(=O)O)C1c1ccccc1 (centres undefined) | 8.26 µM
8 | O=C(Nc1cccc(Cl)c1)c1ccc2c(=O)n3c(nc2c1)CCCCC3 | 6.59 µM
9 | O=C(NCc1ccco1)c1c(O)c2cccc3c2n(c1=O)CCC3 | 5.98 µM
10 | Cc1ccc(-c2ccc(/C=C3\C(=O)ON=C3c3ccccc3)o2)c([N+](=O)[O-])c1 | 6.93 µM
11 | CCC(=NCCc1c(C)[nH]c2ccc(C)cc12)C1=C(O)CC(c2ccccc2)CC1=O (centres undefined) | 5.08 µM
12 | Cc1nn(-c2c(Cl)cc(Cl)cc2Cl)c(=O)c2ccccc12 | 6.34 µM
13 | CCCCCCCCn1c(=O)c(C(=O)OCC)c(O)c2ccccc21 | 9.18 µM
14 | O=c1c2ccccc2nc(-c2cccc(Cl)c2)n1O | < 0.078 µM
